Activity calls are given as the source filed them. The rule behind the calls is not given here.

As usually defined, the EC50 is the concentration that produces a half-maximal response. A word on the IC50: it is the concentration needed to halve the response being measured.

Test [1] concerns Dengue virus. Description: Antiviral activity against Dengue virus infected in african green monkey Vero cells administered before viral challenge after 3 days by viral plaque assay. In kind it is functional, organism-based. A digest of the protocol:
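Monolayers seeded at 1 × 10^4 cells per well were pretreated for 180 min at 37°C with inhibitor at two noncytotoxic concentrations. They were then inoculated with DENV at moi 1 for 60 min at 37°C. Supernatant harvested 3 days postinfection was titrated by plaque assay. Activity was called at ≥five-fold (0.7 log) titer decrease.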

The test system of test [2] is Dengue virus. Description: Antiviral activity against Dengue virus infected in african green monkey Vero cells administered after viral challenge after 3 days by viral plaque assay. In kind it is functional, organism-based. In outline:
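Cells were seeded at 1 × 10^4 per well and infected with DENV at moi 1. Protein kinase inhibitors were then added at two noncytotoxic concentrations, set beforehand by MTT assay in Vero cells. After 3 days, infectious yield in the supernatant was titrated by plaque assay. Activity was called at ≥five-fold (0.7 log) titer decrease.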

The test system of test [3] is dengue virus type 2. Description: Antiviral activity against Dengue virus 2 NGC infected in african green monkey Vero cells after 3 days by immunofluorescence assay. Format: functional, organism-based. To be noted: 72 h. A digest of the protocol:
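DENV2 NGC was adsorbed to Vero monolayers at moi 1 for 60 min at 37°C with 5% CO2, then washed with PBS. Inhibitor was added at 0.02–10 μM final in 0.25% DMSO and incubated for 3 days. Cells were fixed and stained with anti-E mAb, FITC secondary and DAPI. Infected cells were counted in four automated-microscope fields per well and compared with DMSO-treated infected wells. IC50 came from nonlinear regression.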

Test [4] has as its system dengue virus type 2. Description: Antiviral activity against Dengue virus 2 infected in african green monkey Vero cells. In kind it is functional, organism-based. A digest of the protocol:
(§1)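 Vero, Huh-7 or C6/36 cells were infected with DENV2 at moi 1. Inhibitor was then added at noncytotoxic concentrations of 50 nM–5 μM for three days. Virus titer in the culture supernatant was measured by plaque assay.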

Test [5] deals with Dengue virus. Description: Inhibition of viral spread in Dengue virus-infected african green monkey Vero cells assessed as accumulation of viral envelope protein within perinuclear region at 2.5 uM after 6 days by immunofluorescence assay relative to control. Format: functional, organism-based. A digest of the protocol:
(§2)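 Vero, Huh-7 or C6/36 cells were infected with DENV2 at moi 1 and then treated with 2.5 μM inhibitor or DMSO. Cells were fixed at days 4, 5 and 6 postinfection and stained for envelope protein by immunofluorescence. Envelope localization, including perinuclear accumulation, and infection of surrounding cells were compared with the DMSO control.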

Test [6] has as its system Dengue virus. As to the kind of experiment: Inhibition of viral spread in Dengue virus-infected african green monkey Vero cells assessed as accumulation of viral envelope protein within perinuclear region at 2.5 uM after 5 days by immunofluorescence assay relative to control. In kind it is functional, organism-based. In outline: as §2
In test [7] the test system is Dengue virus. As to the kind of experiment: Inhibition of viral spread in Dengue virus-infected human Huh7 cells assessed as accumulation of viral envelope protein within perinuclear region at 2.5 uM after 6 days by immunofluorescence assay relative to control. The note with it: Huh-7. In kind it is functional, organism-based. A digest of the protocol:
as §2

The subject of test [8] is Dengue virus. Description: Inhibition of viral spread in Dengue virus-infected asian tiger mosquito C6/36 cells assessed as accumulation of viral envelope protein within perinuclear region at 2.5 uM after 5 days by immunofluorescence assay relative to control. Format: functional, organism-based. In outline: as §2
The subject of test [9] is Dengue virus. As to the kind of experiment: Inhibition of viral spread in Dengue virus-infected african green monkey Vero cells assessed as accumulation of viral envelope protein within perinuclear region at 2.5 uM after 4 days by immunofluorescence assay relative to control. Format: functional, organism-based. A digest of the protocol:
as §2

The test system of test [10] is Dengue virus. As to the kind of experiment: Inhibition of viral spread in Dengue virus-infected asian tiger mosquito C6/36 cells assessed as accumulation of viral envelope protein within perinuclear region at 2.5 uM after 4 days by immunofluorescence assay relative to control. Format: functional, organism-based. A digest of the protocol: as §2
For test [11], the system named is dengue virus type 2. Description: Antiviral activity against Dengue virus 2 infected in asian tiger mosquito C6/36 cells. In kind it is functional, organism-based. A digest of the protocol: as §1
Test [12] has as its system Dengue virus. Description: Inhibition of viral spread in Dengue virus-infected human Huh7 cells assessed as accumulation of viral envelope protein within perinuclear region at 2.5 uM after 4 days by immunofluorescence assay relative to control. In kind it is functional, organism-based. To be noted: Huh-7. In outline:
as §2

The test system of test [13] is Dengue virus. As to the kind of experiment: Inhibition of viral spread in Dengue virus-infected asian tiger mosquito C6/36 cells assessed as accumulation of viral envelope protein within perinuclear region at 2.5 uM after 6 days by immunofluorescence assay relative to control. Format: functional, organism-based. In outline:
as §2

Test [14] concerns dengue virus type 2. As to the kind of experiment: Antiviral activity against Dengue virus 2 infected in human Huh7 cells. In kind it is functional, organism-based. To be noted: Huh-7. In outline:
as §1

The test system of test [15] is Dengue virus. Description: Inhibition of viral spread in Dengue virus-infected human Huh7 cells assessed as accumulation of viral envelope protein within perinuclear region at 2.5 uM after 5 days by immunofluorescence assay relative to control. Format: functional, organism-based. To be noted: Huh-7. In outline:
as §2

Test [16] relates to dengue virus type 1. As to the kind of experiment: Antiviral activity against Dengue virus 1 Hawaii infected in african green monkey Vero cells. In kind it is functional, organism-based.
In test [17] the test system is Poliovirus 1. As to the kind of experiment: Antiviral activity against Poliovirus 1 infected in african green monkey Vero cells. Format: functional, organism-based.
In test [18] the test system is dengue virus type 2. As to the kind of experiment: Inhibition of Dengue virus 2 assembly in african green monkey Vero cells assessed as virus-induced membrane structures at 2.5 uM after 4 days postinfection by electron microscopy. Format: functional, organism-based. In outline: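 DENV2-infected Vero cells were treated with 2.5 μM inhibitor, with DMSO-treated infected cells and DMSO-treated mock-infected cells as controls. At 4 days postinfection, cells were fixed in 2.5% glutaraldehyde plus 2.0% paraformaldehyde at 4°C for 24 h. Samples were embedded, sectioned and examined by transmission electron microscopy for virus particles and virus-induced membranes.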

A short description of test [19]: Inhibition of PDGFR.
The nature of test [20]: Inhibition of p38 MAPK.
Test [21] has as its system dengue virus type 4. Description: Antiviral activity against Dengue virus 4 H241 infected in african green monkey Vero cells. In kind it is functional, organism-based.
Test [22] has as its system Modoc virus. As to the kind of experiment: Antiviral activity against Modoc virus M544 infected in african green monkey Vero cells. Format: functional, organism-based.
For test [23], the system named is dengue virus type 3. As to the kind of experiment: Antiviral activity against Dengue virus 3 H87 infected in african green monkey Vero cells. In kind it is functional, organism-based.

`CC(C)(C)c1nc2c3ccc(F)cc3c3c(=O)[nH]ccc3c2[nH]1`: in test [1], the outcome was Active.
`Cn1cc(/C=C2\C(=O)Nc3ccc(S(N)(=O)=O)cc32)c2ccccc21`: the outcome in [1] and in [2] was Active.
In turn, `COc1c(C)c2c(c(O)c1C/C=C(\C)CCC(=O)O)C(=O)OC2` [MYCOPHENOLIC ACID] gave an EC50 in test [3] of 5700 nM.
`O=S(=O)(c1cccc2c(I)cccc12)N1CCCNCC1`: the result in test [2] was Active.
Turning to `CN1CCN(CCOc2cc(OC3CCOCC3)c3c(Nc4c(Cl)ccc5c4OCO5)ncnc3c2)CC1`, the Activity result in test [4], in test [11] and in [14] was “Dose-dependent effect” in each case. The outcome in [5], in [6], in [7], in test [8], in test [9] and in test [10] was Active. For the same molecule, the outcome in [12], in test [13], in [2] and in test [15] was Active.
`COc1cc2ncnc(Nc3cccc(Br)c3)c2cc1OC`: the outcome in test [2] was Active.
In the case of `Brc1c(Br)c(Br)c2[nH]nnc2c1Br`, the result in test [1] and in test [2] was Active.
For the molecule `NC(=O)c1cccc(-c2cc(Nc3ccc(OC(F)(F)F)cc3)ncn2)c1`, the outcome in test [1] and in test [2] was Active.
Consider `CNc1ncc2c(n1)N(C)C(=O)N(c1cc(NC(=O)c3cc(-n4cnc(C)c4)cc(C(F)(F)F)c3)ccc1C)C2`, for which the outcome in [1] and in test [2] was Active.
In the case of `Cc1ccc(NC(=O)c2ccc(CN3CCN(C)CC3)cc2)cc1Nc1nccc(-c2cccnc2)n1`, the result in test [1] was Active.
Turning to `O=C(O)c1cc(NCc2cc(O)ccc2O)ccc1O`, the outcome in test [2] was Active.
With `O=C(O)c1cc(N(Cc2ccccc2O)Cc2cc(O)ccc2O)ccc1O`, in test [2], the outcome was Active.
Regarding `O=C1Cc2c([nH]c3ccc(Br)cc23)-c2ccccc2N1`, in test [2], the outcome was Active.
Take `Cc1ccc(Nc2nccc(-c3ccccc3)n2)cc1F`: in [1], the result was Active.
As for `N#C/C(=C\c1ccc(O)c(O)c1)C(N)=O`, the outcome in test [2] was Active.
With `COc1cc2ncnc(Nc3ccc(Oc4ccccc4)cc3)c2cc1OC`, the result in [1] and in [2] was Active.
In the case of `CCN(CC)CCNC(=O)c1c(C)[nH]c(/C=C2\C(=O)Nc3ccc(Cl)cc32)c1C`, in test [2], the outcome was Active.
With `Cc1nc(Nc2ncc(C(=O)Nc3c(C)cccc3Cl)s2)cc(N2CCN(CCO)CC2)n1` [DASATINIB], the Activity entry in test [4], in test [16], in [11], in test [21], in test [14] and in test [22] was “Dose-dependent effect” each time. Further, the Activity result in test [23] was “Dose-dependent effect”. Besides, the outcome in test [5], in test [6], in test [7], in [8], in test [18] and in [9] was Active. Also, the result in [10], in [12], in test [13], in test [2] and in [15] was Active. The outcome in test [17] was inactive. Besides, the IC50 in test [19] was 28 nM; in test [20] it was 100 nM.
